# According to ChEMBL document CHEMBL1132709, “Novel cyclopropapyrroloindole derivative (AT-3510) bearing methoxycarbonyl and trifluoromethyl groups” (J Med Chem, 1999):
# Legend:
# [1] = system: Mus musculus; test: In vivo antitumor activity (3.13 mg/kg) is the measure of tumor growth inhibition of human tumor xenograft DLD-1 (colon) implanted sc in mice.; assay type: functional
# Summary of the method: (§1)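 Tumor fragments (2–3 mm3) implanted sc into female BALB/cA Jcl-nu mice on day 0; single iv dose given once tumor volume reached about 100 mm3. Read-out is maximum tumor growth inhibition, as percentage versus untreated group.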
# [2] = system: Mus musculus; test: In vivo antitumor activity (3.13 mg/kg) is the measure of tumor growth inhibition of human tumor xenograft HCT116 (colon) implanted sc in mice.; assay type: functional; summary of the method: as §1
# [3] = system: Mus musculus; test: In vivo antitumor activity (3.13 mg/kg) is the measure of tumor growth inhibition of human tumor xenograft NUGC-3 (stomach) implanted sc in mice.; assay type: functional; summary of the method: as §1
# [4] = system: Mus musculus; test: In vivo antitumor activity (3.13 mg/kg) is the measure of tumor growth inhibition of human tumor xenograft WiDr (colon) implanted sc in mice.; assay type: functional; summary of the method: as §1
# [5] = system: Mus musculus; test: In vivo antitumor activity is the measure of tumor growth inhibition of Colon 26 murine […] cells.; assay type: functional
# Summary of the method: (§2)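 Colon 26 cells (10^6/mouse) inoculated sc into male CDF1 mice on day 0; single iv dose on day 7. Tumor growth inhibition expressed as percentage versus untreated group.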
# [6] = system: Mus musculus; test: In vivo concentration required to inhibit the Colon 26 murine […] cell growth by 50%; assay type: functional
# [7] = Ratio between max dose within 10% body weight loss and tumor growth inhibition; assay type: functional
# Summary of the method: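 Ratio of maximum dose within 10% body weight loss to the dose giving 50% tumor growth inhibition, in sc Colon 26-bearing mice dosed iv.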
# [8] = system: Mus musculus; test: In vivo antitumor activity (1 mg/Kg) is the measure of tumor growth inhibition of colon 26 murine […] cells.; assay type: functional
# Summary of the method: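 Colon 26 cells (10^6/mouse) inoculated sc into male CDF1 mice on day 0; drug given iv on day 7. Read-out is percentage tumor growth inhibition versus the untreated group.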
# [9] = system: HeLa; test: Concentration required to inhibit the growth of HeLaS3 human uterine cervix carcinoma cells by 50%; assay type: functional, cell-based
# [10] = system: Mus musculus; test: In vivo antitumor activity (0.0884 mg/Kg) is the measure of tumor growth inhibition of colon 26 murine […] cells.; assay type: functional; summary of the method: as §2
# [11] = system: Mus musculus; test: In vivo concentration required to inhibit the colon 26 murine […] cell growth by 50%; assay type: functional
# [12] = system: Mus musculus; test: In vivo antitumor activity (0.716 mg/kg) is the measure of tumor growth inhibition of human tumor xenograft NUGC-3 (stomach) implanted sc in mice.; assay type: functional
# Summary of the method: (§3)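 Tumor fragments (2–3 mm3) implanted sc into female BALB/cA Jcl-nu mice on day 0. A single iv dose was given once tumor volume reached about 100 mm3. Read-out is percentage of maximum tumor growth inhibition versus the untreated group.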
# [13] = system: Mus musculus; test: In vivo antitumor activity (1 mg/kg) is the measure of tumor growth inhibition of human tumor xenograft DLD-1 (colon) implanted sc in mice.; assay type: functional; summary of the method: as §3
# [14] = system: Mus musculus; test: In vivo antitumor activity (1 mg/kg) is the measure of tumor growth inhibition of human tumor xenograft HCT116 (colon) implanted sc in mice.; assay type: functional; summary of the method: as §3
# [15] = system: Mus musculus; test: In vivo antitumor activity (1 mg/kg) is the measure of tumor growth inhibition of human tumor xenograft WiDr (colon) implanted sc in mice.; assay type: functional; summary of the method: as §3
smiles,measurement,setting,value
COC(=O)c1c(C(F)(F)F)[nH]c2c(OC(=O)N3CCN(C)CC3)cc3c(c12)[C@H](CCl)CN3C(=O)c1cc2cc(NC(=O)c3cc4cccc(OC)c4o3)ccc2[nH]1,TGI,[1],83%
same,TGI,[2],90%
same,TGI,[3],100%
same,TGI,[4],86%
same,TGI,[5],95%
same,TGI50,[6],0.265 mg/kg
same,Ratio,[7],7.6
COC(=O)c1c(C(F)(F)F)[nH]c2c(O)cc3c(c12)[C@H](CCl)CN3C(=O)c1cc2cc(-c3cc4ccccc4o3)ccc2[nH]1 (racemic),TGI,[8],84%
same,IC50,[9],3.6 ng/mL
Cc1c[nH]c2c1[C@@]13C[C@@H]1CN(C(=O)c1cc4cc(NC(=O)c5cc6ccccc6o5)ccc4[nH]1)C3=CC2=O [ADOZELESIN],TGI,[10],79%
same,TGI50,[11],0.0444 mg/kg
same,Ratio,[7],2
same,IC50,[9],0.0364 ng/mL
COC(=O)c1c(C)[nH]c2c(OC(=O)N3CCN(C)CC3)cc3c(c12)[C@H](CBr)CN3C(=O)c1cc2cc(OC)c(OC)c(OC)c2[nH]1 [PIBROZELESIN],TGI,[12],91%
same,TGI,[13],65%
same,TGI,[14],73%
same,TGI,[15],59%
same,Ratio,[7],3.4
